Measured values published in PubChem BioAssay AID651708 (Sanford-Burnham Center for Chemical Genomics, 2012).
Several values for one entry are separate records, joined by “and”; a condition that tells them apart may be missing. Identical values can stand only once. Activity calls are given as the source filed them.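 The calls were made as follows: active = compound with IC50 above 30 µM at both the APJ and CCR6 off-target receptors, and at most 10 µM at CXCR6; inactive = the rest.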

Legend:
Test in all cases: GPCR panel antagonist activity incl. apelin receptor – cell-based, CHO-K1 PathHunter beta-arrestin, luminescence, set 3, selectivity assay for CXCR6 antagonist project, profiling panel (AID 651708)
[1] = molecular target: Apelin receptor (Homo sapiens) (UniProt P35414); conditions: antagonist mode, APJ
Apelin receptor (Homo sapiens), sequence (P35414 whole entry, looked up): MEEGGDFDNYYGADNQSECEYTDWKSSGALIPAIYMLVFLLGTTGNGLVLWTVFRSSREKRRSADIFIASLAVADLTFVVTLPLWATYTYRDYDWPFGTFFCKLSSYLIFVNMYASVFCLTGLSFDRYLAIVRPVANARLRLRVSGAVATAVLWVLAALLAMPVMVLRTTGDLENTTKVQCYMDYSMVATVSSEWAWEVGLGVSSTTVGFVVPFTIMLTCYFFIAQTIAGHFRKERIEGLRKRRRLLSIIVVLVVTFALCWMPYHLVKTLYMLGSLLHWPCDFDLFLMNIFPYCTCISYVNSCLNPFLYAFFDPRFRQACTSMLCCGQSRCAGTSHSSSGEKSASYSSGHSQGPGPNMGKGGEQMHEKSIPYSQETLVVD
Method in brief: (§1)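 test system = CHO-K1 PathHunter β-arrestin cell lines for APJ, CCR6 or CXCR6 | reagent = APJ 10 nM Apelin-13, CCR6 14 nM CCL20, CXCR6 CXCL16 | measured by = β-arrestin recruitment luminescence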

[2] = molecular target: C-X-C chemokine receptor type 6 (Homo sapiens) (UniProt O00574); conditions: antagonist mode
C-X-C chemokine receptor type 6 (Homo sapiens), sequence (O00574 whole entry, looked up): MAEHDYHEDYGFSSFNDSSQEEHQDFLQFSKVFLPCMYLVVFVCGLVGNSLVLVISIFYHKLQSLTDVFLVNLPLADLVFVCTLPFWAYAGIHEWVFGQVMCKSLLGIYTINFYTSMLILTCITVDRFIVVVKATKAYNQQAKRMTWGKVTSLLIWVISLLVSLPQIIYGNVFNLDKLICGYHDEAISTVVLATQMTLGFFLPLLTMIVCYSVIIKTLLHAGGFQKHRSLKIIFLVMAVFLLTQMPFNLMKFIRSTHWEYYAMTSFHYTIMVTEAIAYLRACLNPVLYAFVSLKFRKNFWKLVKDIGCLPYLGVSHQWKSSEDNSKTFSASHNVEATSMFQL
Method in brief: as §1

[3] = molecular target: C-C chemokine receptor type 6 (Homo sapiens) (UniProt P51684); conditions: antagonist mode
C-C chemokine receptor type 6 (Homo sapiens), sequence (P51684 whole entry, looked up): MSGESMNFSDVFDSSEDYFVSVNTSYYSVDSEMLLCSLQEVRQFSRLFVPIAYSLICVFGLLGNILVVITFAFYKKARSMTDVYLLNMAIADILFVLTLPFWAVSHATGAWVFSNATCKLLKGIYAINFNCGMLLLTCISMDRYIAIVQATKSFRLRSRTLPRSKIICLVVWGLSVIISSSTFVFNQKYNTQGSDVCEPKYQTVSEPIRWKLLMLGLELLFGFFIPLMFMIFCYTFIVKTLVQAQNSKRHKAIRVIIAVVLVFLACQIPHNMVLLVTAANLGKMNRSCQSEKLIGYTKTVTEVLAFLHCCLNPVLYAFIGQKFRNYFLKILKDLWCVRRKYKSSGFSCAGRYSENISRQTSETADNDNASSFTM
Method in brief: as §1

| Compound | IC50 ([1]; mean of runs) | IC50 ([1]; run 1) | IC50 ([1]; run 2) | IC50 ([2]; CXCR6, mean of runs) | IC50 ([2]; CXCR6, run 1) | IC50 ([2]; CXCR6, run 2) | IC50 ([3]; CCR6, mean of runs) | IC50 ([3]; CCR6, run 1) | IC50 ([3]; CCR6, run 2) |
| --- | --- | --- | --- | --- | --- | --- | --- | --- | --- |
| COc1cc(OC)cc(C(=O)NC2CC3CCCC(C2)N3CC(=O)Nc2ccc(F)cc2)c1 (stereo unspecified) | > 79 µM (inactive) | > 79 µM | > 79 µM | > 79 µM (inactive) | > 79 µM | > 79 µM | > 79 µM (inactive) | > 79 µM | > 79 µM |
| COc1cc(C(=O)NC2CC3CCCC(C2)N3CC(=O)Nc2ccc(F)cc2)cc(OC)c1OC (stereo unspecified) | > 79 µM (inactive) | > 79 µM | > 79 µM | 3.51 µM | 3.08 µM | 3.95 µM | > 79 µM (inactive) | > 79 µM | > 79 µM |
| COc1ccc(C(=O)NC2CC3CCCC(C2)N3CC(=O)Nc2ccc(C)cc2)cc1OC (stereo unspecified) | > 79 µM (inactive) | > 79 µM | > 79 µM | > 79 µM (inactive) | > 79 µM | > 79 µM | > 79 µM (inactive) | > 79 µM | > 79 µM |
| COc1ccc(CN2C3CCCC2CC(NC(=O)c2cc(OC)c(OC)c(OC)c2)C3)cc1 (stereo unspecified) | 17.1 µM | 10.1 µM | 24.2 µM | > 79 µM (inactive) | > 79 µM | > 79 µM | > 79 µM (inactive) | > 79 µM | > 79 µM |
| COc1ccc(C(=O)NC2CC3CCCC(C2)N3CC(=O)Nc2ccc(F)cc2)cc1 (stereo unspecified) | > 79 µM (inactive) | > 79 µM | > 79 µM | > 79 µM (inactive) | > 79 µM | > 79 µM | > 79 µM (inactive) | > 79 µM | > 79 µM |
| COc1cccc(C(=O)NC2CC3CCCC(C2)N3CC(=O)Nc2ccc(C)cc2)c1 (stereo unspecified) | – | > 79 µM | 1.18 µM | > 79 µM (inactive) | > 79 µM | > 79 µM | > 79 µM (inactive) | > 79 µM | > 79 µM |
| COc1cc(C(=O)NC2CC3CCCC(C2)N3CC(=O)Nc2ccccc2)cc(OC)c1OC (stereo unspecified) | > 79 µM (inactive) | > 79 µM | > 79 µM | 4.78 µM and 4.75 µM | 4.48 µM and 4.08 µM | 5.09 µM and 5.43 µM | > 79 µM (inactive) | > 79 µM | > 79 µM |
| Cc1ccc(NC(=O)CN2C3CCCC2CC(NC(=O)c2ccc4c(c2)OCO4)C3)cc1 (stereo unspecified) | – | > 79 µM | 28.6 µM | > 79 µM (inactive) | > 79 µM | > 79 µM | > 79 µM (inactive) | > 79 µM | > 79 µM |
| COc1ccc(C(=O)NC2CC3CCCC(C2)N3CC(=O)Nc2ccc(C)cc2)cc1 (stereo unspecified) | > 79 µM (inactive) | > 79 µM | > 79 µM | > 79 µM (inactive) | > 79 µM | > 79 µM | > 79 µM (inactive) | > 79 µM | > 79 µM |
| COc1ccc(NC(=O)CN2C3CCCC2CC(NC(=O)c2cccc(OC)c2)C3)cc1 (stereo unspecified) | > 79 µM (inactive) | > 79 µM | > 79 µM | > 79 µM (inactive) | > 79 µM | > 79 µM | > 79 µM (inactive) | > 79 µM | > 79 µM |
| COc1cccc(C(=O)NC2CC3CCCC(C2)N3CC(=O)Nc2ccccc2)c1 (stereo unspecified) | > 79 µM (inactive) | > 79 µM | > 79 µM | > 79 µM (inactive) | > 79 µM | > 79 µM | > 79 µM (inactive) | > 79 µM | > 79 µM |
| COc1ccc(NC(=O)CN2C3CCCC2CC(NC(=O)c2ccc(OC)cc2)C3)cc1 (stereo unspecified) | – | > 79 µM | 4.23 µM | > 79 µM (inactive) | > 79 µM | > 79 µM | > 79 µM (inactive) | > 79 µM | > 79 µM |
| COc1ccc(C(=O)NC2CC3CCCC(C2)N3CC(=O)Nc2ccc(F)cc2)cc1OC (stereo unspecified) | > 79 µM (inactive) | > 79 µM | > 79 µM | > 79 µM (inactive) | > 79 µM | > 79 µM | > 79 µM (inactive) | > 79 µM | > 79 µM |
| COc1cc(C(=O)NC2CC3CCCC(C2)N3CC(=O)Nc2ccc(Cl)cc2)cc(OC)c1OC (stereo unspecified) | – | > 79 µM | 52.7 µM | 1.46 µM | 1.27 µM | 1.65 µM | > 79 µM (inactive) | > 79 µM | > 79 µM |
| COc1ccc(NC(=O)CN2C3CCCC2CC(NC(=O)c2cc(OC)cc(OC)c2)C3)cc1 (stereo unspecified) | > 79 µM (inactive) | > 79 µM | > 79 µM | > 79 µM (inactive) | > 79 µM | > 79 µM | > 79 µM (inactive) | > 79 µM | > 79 µM |
